Measured values taken from ChEMBL document CHEMBL3046177, “Plant growth inhibitory activity of p-hydroxyacetophenones and tremetones from Chilean endemic Baccharis species and some analogous: a comparative study” (J Agric Food Chem, 2002).
pIC50: −log10 of the molar value. The source made the active and inactive calls. The rule behind the calls is not given here.

Key:
Trifolium pratense [1] = assay: Phytotoxicity against Trifolium pratense (red clover) assessed as inhibition of seed respiration during germination after 24 hr; assay type: functional, organism-based
Method in brief: (§1)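 Oxygen uptake of germinating seeds measured polarographically with a Clark-type electrode at 25 °C in a nonilluminated cell over 5 and 10 min, at several compound concentrations. Expressed as percent of control (100%). Three experiments; RI50 from Probit analysis.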

Trifolium pratense [2] = assay: Increase of root development during seeding stage in Trifolium pratense (red clover) at 50 to 300 uM after 120 hr; assay type: functional, organism-based
Method in brief: (§2)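 Petri-dish seedling assay on filter paper wetted with test solution (MeOH < 1%), 28 °C in the dark. Coleoptile/hypocotyl and root lengths of all germinated seeds measured after 120 h, then plants dried to constant weight at 40 °C. Three replicates; 50% inhibitory concentrations by Probit analysis of percent inhibition versus concentration.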

Lolium multiflorum [3] = assay: Phytotoxicity against Lolium multiflorum (Italian ryegrass) assessed as inhibition of seed respiration during germination after 24 hr; assay type: functional, organism-based; method in brief: as §1
Lolium multiflorum [4] = assay: Phytotoxicity against Lolium multiflorum (Italian ryegrass) assessed as inhibition of seed germination at 500 uM after 48 hr; assay type: functional
Method in brief: (§3)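 Seeds of uniform size on Whatman No.1 filter paper in 85 mm Petri dishes, wetted with 8 or 10 mL deionized water or test solution (MeOH < 1%); controls got matching water/methanol. Sealed, incubated at 28 °C in the dark, scored at 48 h intervals; germination = 1 mm radicle extrusion. Three replicates.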

Lactuca sativa [5] = assay: Phytotoxicity against Lactuca sativa (lettuce) assessed as inhibition of root development during seeding stage after 120 hr; assay type: functional, organism-based; details: for pIC50: read-out: I50; method in brief: as §2
Lactuca sativa [6] = assay: Phytotoxicity against Lactuca sativa (lettuce) assessed as inhibition of seed respiration during germination after 24 hr; assay type: functional, organism-based; method in brief: as §1
Lolium multiflorum [7] = assay: Phytotoxicity against Lolium multiflorum (Italian ryegrass) assessed as inhibition of root development during seeding stage after 120 hr; assay type: functional, organism-based; details: for pIC50: read-out: I50; method in brief: as §2
[8] = system: Lolium multiflorum (ryegrass); assay: Phytotoxicity against Lolium multiflorum (ryegrass) assessed as inhibition of seed germination at 500 uM after 48 hr
Lolium multiflorum [9] = assay: Phytotoxicity against Lolium multiflorum (Italian ryegrass) assessed as inhibition of seed respiration during germination at 300 to 500 uM after 24 hr; assay type: functional, organism-based; method in brief: as §1
Physalis ixocarpa [10] = assay: Phytotoxicity against Physalis ixocarpa assessed as inhibition of root development during seeding stage after 120 hr; assay type: functional, organism-based; details: for pIC50: read-out: I50; method in brief: as §2
Lactuca sativa [11] = assay: Phytotoxicity against Lactuca sativa (lettuce) assessed as inhibition of seed germination after 48 hr; assay type: functional; method in brief: as §3
Lactuca sativa [12] = assay: Phytotoxicity against Lactuca sativa (lettuce) assessed as inhibition of shoot development during seeding stage after 120 hr; assay type: functional, organism-based; details: for pIC50: read-out: I50; method in brief: as §2
Trifolium pratense [13] = assay: Increase of shoot development during seeding stage in Trifolium pratense (red clover) at 200 uM after 120 hr; assay type: functional, organism-based; method in brief: as §2
Trifolium pratense [14] = assay: Phytotoxicity against Trifolium pratense (red clover) assessed as inhibition of root development during seeding stage after 120 hr; assay type: functional, organism-based; details: for pIC50: read-out: I50; method in brief: as §2
Lolium multiflorum [15] = assay: Increase of seed respiration during germination in Lolium multiflorum (Italian ryegrass)at 30 uM; assay type: functional, organism-based; method in brief: as §1
Physalis ixocarpa [16] = assay: Phytotoxicity against Physalis ixocarpa assessed as inhibition of seed germination after 48 hr; assay type: functional; method in brief: as §3
Lolium multiflorum [17] = assay: Phytotoxicity against Lolium multiflorum (Italian ryegrass) assessed as inhibition of shoot development during seeding stage after 120 hr; assay type: functional, organism-based; details: for pIC50: read-out: I50; method in brief: as §2
Lolium multiflorum [18] = assay: Phytotoxicity against Lolium multiflorum (Italian ryegrass) assessed as inhibition of seed germination after 48 hr; assay type: functional; method in brief: as §3
Trifolium pratense [19] = assay: Phytotoxicity against Trifolium pratense (red clover) assessed as inhibition of shoot development during seeding stage after 120 hr; assay type: functional, organism-based; details: for pIC50: read-out: I50; method in brief: as §2
Physalis ixocarpa [20] = assay: Increase of shoot development during seeding stage in Physalis ixocarpa up to 50 uM after 120 hr; assay type: functional, organism-based; method in brief: as §2
Trifolium pratense [21] = assay: Phytotoxicity against Trifolium pratense (red clover) assessed as inhibition of seed germination after 48 hr; assay type: functional; method in brief: as §3
Physalis ixocarpa [22] = assay: Phytotoxicity against Physalis ixocarpa assessed as inhibition of shoot development during seeding stage after 120 hr; assay type: functional, organism-based; details: for pIC50: read-out: I50; method in brief: as §2
Physalis ixocarpa [23] = assay: Phytotoxicity against Physalis ixocarpa assessed as inhibition of seed respiration during germination after 24 hr; assay type: functional, organism-based; method in brief: as §1
Lactuca sativa [24] = assay: Increase of root development during seeding stage in Lactuca sativa (lettuce) at 50 to 300 uM after 120 hr; assay type: functional, organism-based; method in brief: as §2
Lactuca sativa [25] = assay: Phytotoxicity against Lactuca sativa (lettuce) assessed as inhibition of seed respiration during germination after 72 hr; assay type: functional, organism-based; details: read-out: I50; method in brief: as §1
Spinacia oleracea [26] = assay: Inhibition of H+ uptake in Spinacia oleracea (spinach) chloroplasts; assay type: functional; details: for pIC50: read-out: I50
Method in brief: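 Spinach thylakoids (from isolated chloroplasts, in sorbitol/tricine/MgCl2/NaCl buffer, pH 7.8) in 100 mM sorbitol, 5 mM MgCl2, 10 mM KCl, 1 mM Na+-tricine, pH 8, with 50 µM methyl viologen. Illuminated at 20 °C through 1% CuSO4 filter. H+ uptake recorded as pH rise from 8.0 to 8.1 with combination microelectrode on expanded scale.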

Phaseolus vulgaris = assay: Inhibition of mitochondrial respiration in Phaseolus vulgaris root mitochondria assessed as reduction of oxygen uptake; assay type: functional; details: read-out: I50
Method in brief: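 Mitochondria from roots of 72 h dark-grown (28 °C) bean seedlings, Percoll-gradient purified, 0.3-0.5 mg protein (Bradford) per run; integrity checked with HCN. Compounds in 0.5% methanol added after a constant state 3 rate with […] was reached. O2 uptake by Clark electrode; control is mitochondria with 0.5% MeOH. Three experiments; I50 by Probit.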

Physalis ixocarpa [27] = assay: Phytotoxicity against Physalis ixocarpa assessed as inhibition of seed respiration during germination after 72 hr; assay type: functional, organism-based; details: read-out: I50; method in brief: as §1
[28] = Antioxidant activity assessed as inhibition of bleaching of water soluble crocin measured every 5 min by spectrophotometric analysis; assay type: functional
Method in brief: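 Aqueous mixture of 10 µM crocin, 1 mM t-BuOOH and 0.5 M t-BuOH with serial dilutions of test compound, placed under UV254 light; crocin bleaching (absorbance decrease) and fluorescence emission at 440 and 470 nm followed every 5 min. Three experiments, mean ± SEM.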

Lolium multiflorum [29] = assay: Phytotoxicity against Lolium multiflorum (Italian ryegrass) assessed as inhibition of seed respiration during germination after 72 hr; assay type: functional, organism-based; details: read-out: I50; method in brief: as §1
Trifolium pratense [30] = assay: Phytotoxicity against Trifolium pratense (red clover) assessed as inhibition of seed respiration during germination after 72 hr; assay type: functional, organism-based; details: read-out: I50; method in brief: as §1
[31] = system: Radical scavenging activity; assay: Antioxidant activity assessed as DPPH free radical scavenging activity after 30 min by TLC autographic assay; assay type: functional; details: in the assay text read “spectrophotometric assay” for “TLC autographic assay”; read-out: I50
Spinacia oleracea [32] = assay: Inhibition of ATP synthesis in Spinacia oleracea (spinach) chloroplasts; assay type: functional
Method in brief: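 Spinach thylakoids in 100 mM sorbitol, 5 mM MgCl2, 10 mM KCl, 1 mM Na+-tricine, pH 8, with 50 µM methyl viologen as Hill-reaction electron acceptor. Illuminated at 20 °C through 1% CuSO4 filter. ATP synthesis measured titrimetrically.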

Row | SMILES | I50 (Trifolium pratense [1]) | Activity (Trifolium pratense [2]) | I50 (Lolium multiflorum [3]) | inhibition at 500 µM (Lolium multiflorum [4]) [%] | pIC50 (Lactuca sativa [5]) | I50 (Lactuca sativa [6]) | pIC50 (Lolium multiflorum [7]) | inhibition at 500 µM [8] [%] | Activity (Lolium multiflorum [9]) | GI50 (Lactuca sativa [11]) | pIC50 (Lactuca sativa [12]) | Activity (Trifolium pratense [13]) | pIC50 (Trifolium pratense [14]) | Activity (Lolium multiflorum [15]) | GI50 (Physalis ixocarpa [16]) | pIC50 (Lolium multiflorum [17]) | GI50 (Lolium multiflorum [18]) | pIC50 (Trifolium pratense [19]) | Activity (Physalis ixocarpa [20]) | GI50 (Trifolium pratense [21]) | also measured
1 | CC(=O)Oc1ccc(C(C)=O)cc1 [4-(ACETATE)ACETOPHENONE] | inactive | Active | inactive | 30 | 4.41 | inactive | 4.12 | 30 | Active | 41 µM | 4.41 | Active | 3.66 | Active | inactive | 4.11 | 75.3 µM | 3.63 | Active | 233 µM | I50 (Physalis ixocarpa [10]): inactive; I50 (Physalis ixocarpa [22]): inactive; I50 (Physalis ixocarpa [23]): inactive; Activity (Lactuca sativa [24]): Active
2 | C=C(C)[C@H]1Cc2c(ccc(C(C)=O)c2OC(C)=O)O1 [4-ACETYL TREMETONE] | inactive | Active | inactive | 30 | 4.06 | inactive | 4.09 | 30 | Active | 85.5 µM | 4.05 | Active | 4.35 | Active | 55.2 µM | 4.06 | 79.9 µM | 4.35 | Active | 40 µM | pIC50 (Physalis ixocarpa [10]): 4.15; pIC50 (Physalis ixocarpa [22]): 4.18; I50 (Physalis ixocarpa [23]): inactive; Activity (Lactuca sativa [24]): Active
3 | C=C(C)[C@H]1Cc2c(ccc(C(C)=O)c2O)O1 [4-HYDROXY TREMETONE] |  |  |  |  | 4.78 |  | 4.65 |  |  | 21 µM | 4.72 |  | 4.33 |  | 16.6 µM | 4.58 | 25.5 µM | 4.32 |  | 17.8 µM | pIC50 (Lactuca sativa [25]): 4.57; inhibition (Spinacia oleracea [26]): Dose-dependent effect; pIC50 (Spinacia oleracea [26]): 4.69; pIC50 (Phaseolus vulgaris): 4.35; pIC50 (Physalis ixocarpa [27]): 4.54; inhibition [28]: Active; pIC50 (Physalis ixocarpa [10]): 4.90; pIC50 (Lolium multiflorum [29]): 4.41; pIC50 (Physalis ixocarpa [22]): 4.82; pIC50 (Trifolium pratense [30]): 4.66; pIC50 [31]: 4.27; inhibition (Spinacia oleracea [32]): Dose-dependent effect
4 | CC(=O)c1ccc2c(c1)CC(C1(C)CO1)O2 (stereo unspecified) [10,11-EPOXY TREMETONE] |  |  |  |  | 4.47 |  | 4.14 |  |  | 36.1 µM | 4.48 |  | 4.79 |  | 19.2 µM | 4.18 | 65.6 µM | 4.84 |  | 22.3 µM | pIC50 (Lactuca sativa [25]): 4.24; inhibition (Spinacia oleracea [26]): Dose-dependent effect; pIC50 (Spinacia oleracea [26]): 4.39; pIC50 (Phaseolus vulgaris): 3.96; pIC50 (Physalis ixocarpa [27]): 4.24; inhibition [28]: Active; pIC50 (Physalis ixocarpa [10]): 4.80; pIC50 (Lolium multiflorum [29]): 4.17; pIC50 (Physalis ixocarpa [22]): 5.24; pIC50 (Trifolium pratense [30]): 4.31; pIC50 [31]: 4.20; inhibition (Spinacia oleracea [32]): Dose-dependent effect
5 | CC(=O)c1ccc(O[C@@H]2O[C@H](CO)[C@@H](O)[C@H](O)[C@H]2O)cc1 [PICEIN] | inactive | Active | inactive | 30 |  | inactive |  | 30 | Active | inactive |  | Active |  | Active | inactive |  | inactive |  | Active | inactive | I50 (Lactuca sativa [5]): inactive; I50 (Lolium multiflorum [7]): inactive; I50 (Physalis ixocarpa [10]): inactive; I50 (Lactuca sativa [12]): inactive; I50 (Trifolium pratense [14]): inactive; I50 (Lolium multiflorum [17]): inactive; I50 (Trifolium pratense [19]): inactive; I50 (Physalis ixocarpa [22]): inactive; I50 (Physalis ixocarpa [23]): inactive; Activity (Lactuca sativa [24]): Active
